Screening results as filed in PubChem BioAssay.
Most compounds without a hit are left out; they make up all but 1.5% or so of the library.
CSN inh = CSN deneddylation inhibition | Q92905 | Purified CSN, SCF-Nedd8-OG deneddylation, fluorescence polarization | inhibition, % at 12.5 µM | hit rate 0.38% among 360,000 | AID 651999;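 active = pattern-corrected inhibition above about 35%, with an unprinted fluorescence ratio check between 0.5 and 1.5, limit read from the data, passing the limit was not always enough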
Target sequence (Q92905 whole entry, looked up, one chain of several): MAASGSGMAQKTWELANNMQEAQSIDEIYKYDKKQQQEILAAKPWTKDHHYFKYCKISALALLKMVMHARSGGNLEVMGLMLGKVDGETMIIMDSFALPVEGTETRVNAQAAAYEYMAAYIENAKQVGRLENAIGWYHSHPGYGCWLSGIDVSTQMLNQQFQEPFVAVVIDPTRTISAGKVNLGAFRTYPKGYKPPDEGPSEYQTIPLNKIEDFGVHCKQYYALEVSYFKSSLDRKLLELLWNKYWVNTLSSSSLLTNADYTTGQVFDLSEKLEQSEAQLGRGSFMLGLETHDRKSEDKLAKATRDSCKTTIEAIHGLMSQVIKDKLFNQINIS
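test system = HEK293T-derived human Csn5 enzyme | amount = 0.24 nM Csn5 enzyme, final concentration | medium = Tris/NaCl/DTT buffer, pH 7.5 | schedule = 90 min reaction at room temperature | signal = FP | evaluation = inhibition of Csn5 cleavage, % | compound dosing = single dose of 12.5 µM compound with 0.25% DMSO | probe or stimulus = 10 nM SCFSkp2-Nedd8OG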
TPT1 inhibitor = inhibitors of Candida albicans tRNA 2'-phosphotransferase TPT1; recombinant caTPT1, FP RNA substrate dephosphorylation; inhibition, % at 5 µM; hit rate 0.81% among 300,000; AID 1962;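 active = inhibition above the mean of all tested compounds plus 3 SD, set per screening campaign, cut at about 24% in these data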
HNF4A DNA FP = change in binding of human HNF4 alpha to DNA | P41235 | HNF4a-FITC DNA binding, fluorescence polarization, 1 h | activity change, % at 10 µM | hit rate 0.3% among 360,000; in the data active = activity change above about 30%, passing the limit was not always enough
Rpn11 inh = blocks the human proteasome subunit Rpn11; O00487; human 26S proteasome, Ub4-pepOG fluorescence polarization; 20S core pre-blocked with epoxomicin; calls only at 20 µM; hit rate 0.59% among 360,000; AID 588493;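 active = inhibition at 20 µM, scaled to each plate's controls, above about 33%, limit read from the data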
Target sequence (O00487 whole entry, looked up): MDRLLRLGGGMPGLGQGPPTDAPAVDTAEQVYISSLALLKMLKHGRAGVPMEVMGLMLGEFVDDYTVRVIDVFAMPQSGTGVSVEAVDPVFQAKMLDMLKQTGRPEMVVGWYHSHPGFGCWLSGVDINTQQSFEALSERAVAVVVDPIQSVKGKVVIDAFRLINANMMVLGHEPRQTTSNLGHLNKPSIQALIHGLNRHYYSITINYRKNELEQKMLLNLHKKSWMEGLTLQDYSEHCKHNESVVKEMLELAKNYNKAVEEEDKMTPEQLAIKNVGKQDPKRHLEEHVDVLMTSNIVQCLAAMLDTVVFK
TPT1 inh confirm = confirmation of Candida albicans TPT1 inhibitors | shares compounds with TPT1 inhibitor | AID 2149 | hit rate 74% among 2,400 | inhibition, % at 5 µM | recombinant caTPT1, fluorescence polarization, RNase T1 coupled;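 active = inhibition above the primary screen limit, the mean inhibition of all tested compounds plus 3 SD, cut at about 25% in these data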
RNase T1 inh = counter-screen for TPT1 inhibitors: inhibitors of Aspergillus oryzae RNase T1 | shares compounds with TPT1 inhibitor | RNase T1 cleavage, fluorescence polarization, 1536-well | inhibition, % at 5 µM | hit rate 83% among 2,400 | AID 2153;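 active = inhibition above the solvent-only control well mean plus 3 SD, limit set per screening run, cut at about 23% in these data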;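 note: inhibitors block cleavage so intact labeled substrate keeps polarization high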
Each line names hits and unclear results; the compound was inactive in the other large screens (follow-up assays come after a bar, where shown).

CCOc1cccc(CNCCc2c(C)[nH]c3ccc(OC(F)(F)F)cc23)c1O	none
O=c1[nH]c(=S)n(-c2ccc(Cl)cc2)c(O)c1C=Nc1ccc(N2CCOCC2)cc1	TPT1 inhibitor 29.9 | TPT1 inh confirm inactive | RNase T1 inh inactive
CC1CC(OP(O)(=S)c2ccc(N(C)C)cc2NC(=O)c2cccs2)CC(C)(C)C1 (stereo not given)	none
Cc1ccc(N2C(=O)NC(=O)/C(=C/c3cnc(-c4ccccc4)nc3)C2=O)cc1C	TPT1 inhibitor 24.6 | TPT1 inh confirm inactive | RNase T1 inh inactive
O=C(N/N=C/c1c(O)n(Cc2ccc(F)cc2)c(=O)[nH]c1=O)c1ccccc1O	none
O=C1NC(=O)N(c2ccccc2)C(=O)/C1=C/c1ccoc1	CSN inh 44.4, TPT1 inhibitor 112.7 | TPT1 inh confirm 60.4 | RNase T1 inh 74.2
CCn1c(O)c(C(=O)CC2NCCc3ccccc32)c(=O)n(CC)c1=S (stereo not given)	TPT1 inhibitor 62.4, Rpn11 inh active | TPT1 inh confirm 55.7 | RNase T1 inh 68.1
Cc1ccc(N2C(=O)NC(=O)/C(=C\c3ccsc3)C2=O)cc1C	TPT1 inhibitor 27.6 (no result: CSN inh, HNF4A DNA FP, Rpn11 inh) | TPT1 inh confirm 52.2 | RNase T1 inh 65.6
CCn1c(O)c(C=Nc2ccc(N3CCOCC3)c(Br)c2)c(=O)n(CC)c1=S	none
COc1cc(OC)c(OC)cc1/C=C1/C(=O)NC(=O)N(Cc2ccccc2)C1=O	TPT1 inhibitor 26.3 | TPT1 inh confirm 29.8 | RNase T1 inh 41.5
Cn1cc(C(=O)NCc2ccccc2)c2ccccc21	TPT1 inhibitor 38.8 | TPT1 inh confirm inactive | RNase T1 inh inactive
COC(=O)C1=C(c2ccc(-c3ccccc3)c(F)c2)C[C@@H]2CC[C@H]1N2C(=O)NCCCOC(C)C	none (no result: TPT1 inhibitor)
O=c1[nH]c(=O)n(-c2ccccc2)c(O)c1/C=C/C=Nc1ccccc1	TPT1 inhibitor 157.4 (not shown: Rpn11 inh) | TPT1 inh confirm 165.7 | RNase T1 inh 159.9
O=c1[nH]c(=O)n(Cc2ccco2)c(O)c1/C=N/N1CCCCC1	TPT1 inhibitor 24.4 | TPT1 inh confirm 29.4 | RNase T1 inh 39.7
COc1ccc(-n2c(O)c(/C=C/C=Nc3ccccc3)c(=O)[nH]c2=O)cc1	TPT1 inhibitor 178.5 (not shown: Rpn11 inh) | TPT1 inh confirm 195.6 | RNase T1 inh 177.4
CCn1c(O)c(C=NCCN2CCOCC2)c(=O)n(CC)c1=S	TPT1 inhibitor 38.5 | TPT1 inh confirm inactive | RNase T1 inh 27.4
Cc1ccc(S(=O)(=O)NP(=O)(Oc2ccccc2)Oc2ccccc2)cc1	TPT1 inhibitor 24.4 | TPT1 inh confirm inactive | RNase T1 inh inactive
Cc1ccc(-n2c(O)c(/C=C/C=Nc3ccccc3)c(=O)[nH]c2=O)cc1	TPT1 inhibitor 134.2, HNF4A DNA FP 71.0 | TPT1 inh confirm 51.1 | RNase T1 inh 48.2
NS(=O)(=O)c1ccc(N=Cc2c(O)n(-c3ccccc3)c(=O)[nH]c2=O)cc1	none
N#CC1=C(N)Oc2cc(O)ccc2C1c1ccc2c(c1)OCO2 (stereo not given)	none
C=CCN1C(=O)/C(=C/c2ccc(N3CCOCC3)o2)C(=O)NC1=S	CSN inh 102.8, TPT1 inhibitor 121.3, HNF4A DNA FP 80.3 (not shown: Rpn11 inh) | TPT1 inh confirm 142.8 | RNase T1 inh 136.8
COc1ccccc1/C=C1\C(=O)NC(=S)N(c2ccccc2)C1=O	none
O=C1NC(=O)N(c2ccc(F)cc2)C(=O)/C1=C/c1ccc(N2CCOCC2)cc1	none
CC1(C)C(C(=O)N2CCN(C(=O)c3ccccc3)CC2)C1(C)C	none
CN(C)c1ccc(/C=C2/C(=O)NC(=O)N(Cc3ccco3)C2=O)cc1	TPT1 inhibitor 26.3 | TPT1 inh confirm inactive | RNase T1 inh 25.7
C[C@]12CCC3C(C(=O)C[C@H]4C[C@@H](O)CC[C@]34C)C1CCC2=O (stereo not given in full)	none (no result: TPT1 inhibitor)
Cc1nc2ccc(Cl)cc2c(=O)n1-c1cccc(Cl)c1	none
O=c1[nH]c(=O)n(C2CCCCC2)c(O)c1C=Nc1ccc(N2CCOCC2)cc1	none
COc1ccc(-c2nn(Cc3ccccc3)cc2C(=O)NC2CC2)cc1OC	none (no result: TPT1 inhibitor)
Cc1cccc(OCCn2cccc2/C=C2/C(=O)NC(=O)N(Cc3ccco3)C2=O)c1	TPT1 inhibitor 28.8 | TPT1 inh confirm inactive | RNase T1 inh 24.3
C=CCN1C(=O)/C(=C/c2cccs2)C(=O)NC1=S	none
O=C1NC(=O)N(Cc2ccco2)C(=O)/C1=C\c1cccn1CCOc1ccc(Cl)cc1	TPT1 inhibitor 62.5 | TPT1 inh confirm inactive | RNase T1 inh inactive
O=C1NC(=O)N(Cc2ccccc2)C(=O)/C1=C/c1cnn(-c2ccccc2)c1	none (no result: CSN inh, HNF4A DNA FP, Rpn11 inh)
Cn1cc(C(=O)NC2CC2)c2ccccc21	none
O=C1NCN(c2ccccc2)C12CCN(C(c1ccccc1OC(F)(F)F)c1nnnn1-c1ccc3c(c1)OCCO3)CC2 (stereo not given)	none (no result: TPT1 inhibitor)
COc1cc(OC)c(OC)cc1/C=C1\C(=O)NC(=O)N(Cc2ccccc2)C1=O	none
CC(=O)c1ccc(OCC(=O)N2CCCC(N(C)Cc3ccccc3)C2)cc1 (stereo not given)	none
O=c1[nH]c(=O)n(C2CCCCCC2)c(O)c1C=NC1CCN(Cc2ccccc2)CC1	none
O=c1[nH]c(=O)n(C2CCCCC2)c(O)c1/C=C/C=Nc1ccccc1	TPT1 inhibitor 89.5 (not shown: Rpn11 inh) | TPT1 inh confirm 80.8 | RNase T1 inh 75.9
Cc1cc(Br)ccc1N1C(=O)CC(=O)NC1=O	TPT1 inhibitor 24.2 | TPT1 inh confirm inactive | RNase T1 inh inactive
CC(=O)c1c(O)n(C)c(=S)n(-c2ccccc2)c1=O	TPT1 inhibitor 45.2 | TPT1 inh confirm 29.5 | RNase T1 inh 40.4
COc1ccc2[nH]cc(C3=CCNCC3)c2c1	TPT1 inhibitor 52.1 (no result: CSN inh, HNF4A DNA FP, Rpn11 inh) | TPT1 inh confirm 61.0 | RNase T1 inh 71.7
CCNC(=O)NNC(=O)C1CC(c2cccnc2)=NO1 (stereo not given)	none
Clc1ccc(C(c2ccccc2)c2ncc[nH]2)cc1 (stereo not given)	none
Cc1cc(/C=C2\C(=O)NC(=O)N(c3ccc(Br)cc3)C2=O)c(C)n1C	none
O=C1CC(=O)N(c2ccc(Cl)cc2Cl)C(=O)N1	TPT1 inhibitor 37.3 | TPT1 inh confirm inactive | RNase T1 inh 24.8
Cn1c(O)c(C=NCCN2CCOCC2)c(=O)n(C)c1=S	none
COc1ccc(CCn2c(O)c(C=NCCCO)c(=O)[nH]c2=O)cc1OC	none
O=C1NC(=O)C(=Cc2ccc(N3CCOCC3)o2)C(=O)N1	TPT1 inhibitor 180.1 (not shown: Rpn11 inh) | TPT1 inh confirm 146.1 | RNase T1 inh 144.1
CCN1C[C@]2(CO)CC[C@H](OC)[C@@]34C5C[C@H]6[C@H](OC)C5[C@](O)(C[C@H]6OC)[C@@H](C(OC)C23)[C@@H]14 (stereo not given in full)	none
CCn1c(O)c(C=Nc2ccc(N3CCOCC3)cc2)c(=O)n(CC)c1=S	TPT1 inhibitor 66.2 | TPT1 inh confirm inactive | RNase T1 inh inactive
C=CCn1c(O)c(C(CC)=Nc2ccc(N(CC)CC)cc2)c(=O)[nH]c1=O	none
